Compounds with a hit are over-represented: about 2.7% of the library has one in this group of screens.
CHO parental Ca – signal in parental CHO cells, OX1R antagonist counter-screen. parental CHO-K1, ATP-induced calcium, Fluo-8 fluorescence. inhibition, % at 5.6 µM. actives 0.63% (n = 330,000). AID 463079;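 active = inhibition above that plate's mean sample inhibition plus 3 SD, cut at about 26% in these data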;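 note: 0% = ATP-challenged DMSO wells and 100% = DMSO wells without ATP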
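Assay system: untransfected parental CHO cell line. Also added: ATP agonist challenge. Dosing: one dose, 5.6 µM nominal. Measured by: Fluo-8 fluorescence. Read-out: % inhibition. Benchmarks: ATP wells versus no-ATP DMSO wells. Repeats: no replicates.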
OXTR agonist – activates the human oxytocin receptor | actives 0.32% (n = 320,000) | CHO-OTR cells, Fluo-8 calcium fluorescence; normalized: DMSO 0%, oxytocin 100% | activation, % at 3 µM;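 active = activation above the mean of all tested compounds plus 3 SD, cutoff set per screening run, cut at about 20% in these data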;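 note: peak over basal fluorescence ratio from a 100 s FLIPR kinetic read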
OX1R antag-1 – blocks the human orexin 1 receptor; O43613; OX1R-expressing cells, FRET antagonist read-out; inhibition, % at 6.6 µM; actives 1.8% (n = 330,000); in the data active = inhibition mostly above about 38%, no sharp cut-off; inactive = mostly below about 40%;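 note: 0% = agonist challenge alone and 100% = reference antagonist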
Target sequence (O43613 whole entry, looked up): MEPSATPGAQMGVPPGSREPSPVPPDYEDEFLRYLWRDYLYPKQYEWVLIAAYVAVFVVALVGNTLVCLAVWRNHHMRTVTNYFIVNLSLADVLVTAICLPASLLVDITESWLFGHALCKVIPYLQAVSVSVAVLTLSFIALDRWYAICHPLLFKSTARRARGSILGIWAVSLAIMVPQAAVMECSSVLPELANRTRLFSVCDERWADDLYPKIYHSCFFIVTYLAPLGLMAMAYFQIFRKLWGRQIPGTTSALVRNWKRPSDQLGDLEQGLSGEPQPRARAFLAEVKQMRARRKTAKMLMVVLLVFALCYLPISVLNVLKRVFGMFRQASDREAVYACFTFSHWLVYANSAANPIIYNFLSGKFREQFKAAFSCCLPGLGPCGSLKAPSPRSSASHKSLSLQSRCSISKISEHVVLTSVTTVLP
OX1R antag-2 – blocks the human orexin 1 receptor; CHO/OX1R cells, Fluo-8 calcium fluorescence, orexin A; inhibition, % at 5 µM; actives 0.43% (n = 330,000); AID 434989;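 active = inhibition above its plate's threshold, mean inhibition of all tested compounds on the plate plus 3 SD, cut at about 37% in these data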;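 note: 0% = orexin A challenge wells and 100% = SB-334867-A antagonist wells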
V1aR counter – activates human V1a receptor in oxytocin agonist counter-screen; CHO-V1R cells, Fluo-8 calcium fluorescence, agonist mode; 0% DMSO, 100% 3 nM vasopressin; actives 0.25% (n = 320,000); AID 2797; activation, % at 3 µM; P37288;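 active = activation above the mean activation of all tested compounds plus 3 SD, per screening run, cut at about 20% in these data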;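 note: signal is peak over basal fluorescence ratio across a 100 second FLIPR read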
OXTR potentiator – potentiators of human oxytocin receptor. CHO-OTR cells, Fluo-8 calcium fluorescence, potentiator mode; 0% = oxytocin EC15, 100% = EC100. P30559. AID 2445. actives 0.061% (n = 320,000). activation, % at 3 µM;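 active = activation above that plate's cutoff, the mean activation of tested compounds plus 3 SD, cut at about 6.6% in these data, passing the limit was not always enough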;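 note: 100% uses oxytocin at 75 nM as the full agonist control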
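test system = CHO-OTR cells, human receptor | compound = single-point 3.0 µM | schedule = 6 min compound pre-incubation at room temperature, 100 s kinetic read | signal = Fluo-8 no-wash calcium dye fluorescence, excitation 470-495 nm, emission 515-575 nm | repeats = single well per compound, singlicate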
OX1R HTRF conf – OX1R (human) antagonism, HTRF confirmed; shares compounds with OX1R antag-1; OX1R-expressing cells, HTRF antagonist assay; inhibition, % at 6.6 µM; actives 49% (n = 1,800); AID 492964; in the data active = inhibition above about 55%;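 note: CHO cells expressing OX1R stimulated with orexin A at about EC80; 0% = agonist challenge alone and 100% = reference antagonist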
CHO-K1 HTRF cnt – signal in parental CHO-K1 cells, OX1R antagonist counter-screen | shares compounds with OX1R antag-1 | HTRF counterscreen | inhibition, % at 6.6 µM | actives 48% (n = 1,800) | AID 493232; in the data active = inhibition above about 17%;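 note: 0% = agonist challenge with vehicle and 100% = vehicle alone without agonist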
* = called active by the depositor; x = no result shown.

SMILES	CHO parental Ca	OXTR agonist	OX1R antag-1	OX1R antag-2	V1aR counter	OXTR potentiator	OX1R HTRF conf	CHO-K1 HTRF cnt
COc1ccc(-c2cnc3nc[nH]c(=O)c3n2)cc1	8	-2	197*	2	0	-13	56*	90*
CCN1C(=O)[C@H]2[C@@H](c3ccc(C)cc3)N3C(=O)N(c4cccc(Br)c4)C(=O)[C@@]3(CC(C)C)[C@H]2C1=O	-26	-2	27	-61	2	-8	x	x
CCN1CCN(CCC2Oc3cc([N+](=O)[O-])ccc3NC2=O)CC1 (configuration not stated)	2	0	78*	-10	0	-6	44	25*
CC(=O)NC1=C(Nc2ccc(N(C)C)cc2)C(=O)c2ccccc2C1=O	-10	-1	120*	-13	-1	1	66*	92*
Cc1cc(C)nc(Nc2n[nH]c(-c3cccc4ccccc34)n2)n1	-20	-2	80*	22	0	-16	60*	5
Cc1cccc2c3nc4ccccc4nc3n(C)c12	-12	-2	81*	24	-1	9	92*	15
Cc1ccc([N+](=O)[O-])cc1NC(=O)Nc1ccc(S(N)(=O)=O)cc1	-1	0	1	14	0	-3	x	x
Cc1cc(C)n2[nH]c(=O)c(N=Nc3ccccc3)c2n1	-1	-1	188*	-10	0	-6	46	86*
O=C(Cc1ccc(Br)cc1)Nc1cccc(Cl)c1	-8	-1	28	-16	1	-7	x	x
CC(=O)Nc1ccc(S(=O)(=O)Oc2cccc(N3C(=O)C4CC=CCC4C3=O)c2)cc1 (configuration not stated)	-1	11	18	-2	13	-7	x	x
Cc1ccc(N(CC(=O)NC(C)c2ccccc2)S(=O)(=O)c2c(C)n[nH]c2C)cc1 (configuration not stated)	-26	0	31	-20	1	-14	x	x
COc1ccc2nc3sc(C(=O)N4CCN(C)CC4)cc3cc2c1	-4	1	110*	10	1	0	35	27*
CCCCNc1c(-c2cccc(SC3CCCCC3)c2)nc2ccc(Cl)cn12	-40	-1	29	-36	0	-5	x	x
CC(=O)Nc1ccc(S(=O)(=O)NCCC(=O)NCC2COc3ccccc3O2)cc1 (configuration not stated)	13	0	10	-6	0	-3	x	x
O=C(CN1C(=O)C(=O)N(C2CCCC2)C1=O)Nc1ccc(OC(F)F)cc1	-22	0	4	1	1	-5	x	x
O=C(O)Cc1ccc(NC(=O)c2ccc3c(c2)C(=O)N(CC2CCCO2)C3=O)cc1 (configuration not stated)	-14	0	79*	-3	1	-9	43	43*
CCN(C(=O)COC(=O)c1cc(S(=O)(=O)Nc2c(C)n(C)n(-c3ccccc3)c2=O)ccc1Cl)C1CCCCC1	-23	-2	80*	-13	-1	-18	86*	1
Cc1cc(OCc2nnc(SC(C)C(=O)O)n2-c2ccccc2)ccc1Cl (configuration not stated)	-3	0	13	9	0	-4	x	x
CCCNC(=O)c1nc(C)n(-c2ccc([N+](=O)[O-])cc2)n1	-9	-1	137*	-8	0	-4	71*	52*
COc1ccc(CC(=O)OCC(=O)NCc2ccccc2Cl)cc1OC	-3	0	5	-20	1	2	x	x
COc1cc(C(=O)N2CCN(C)C(C)C2)ccc1OC1CCN(C(C)=O)CC1 (configuration not stated)	-14	0	18	1	-1	-9	x	x
Cc1cccc(-n2c3nc(=O)[nH]c(=O)c-3cc3cc([N+](=O)[O-])ccc32)c1	2	1	77*	-6	0	-1	68*	66*
O=C(O)Cn1c2c(c3ccccc31)CSc1ccc(Cl)cc1-2	-7	-1	1	2	-1	-1	x	x
CC(C)(C)c1nnc(SCC(=O)Nc2ccc(N3CCCCC3)cc2)n1N	-13	0	2	-11	0	-6	x	x
CCOC(=O)C(CCSC)Nc1nc(Cl)nc(Nc2ccc(Cl)cc2)n1 (configuration not stated)	-16	-2	22	-16	-1	-9	x	x
SMILES	CHO parental Ca	OXTR agonist	OX1R antag-1	OX1R antag-2	V1aR counter	OXTR potentiator	OX1R HTRF conf	CHO-K1 HTRF cnt
[O-]/[N+](=C\c1ccccc1)[C@@H]1CCCC[C@@H]1/[N+]([O-])=C/c1ccccc1	5	0	10	-6	0	-3	x	x
O=C(O)c1ccc(NS(=O)(=O)c2ccc(Cl)c(C(=O)Nc3ccccc3[N+](=O)[O-])c2)cc1	-6	1	11	4	1	3	x	x
COc1ccc(NC(=O)c2cc3ccc(O)cc3o/c2=N\O)cc1	-2	-1	85*	9	1	-4	76*	9
CCOC(=O)c1ccc([N+](=O)[O-])cc1NC(C)=O	-5	0	83*	2	0	-12	35	44*
Cc1ccc(OCCSc2nc3ncnc(N)c3[nH]2)cc1	-10	-3	99*	-21	-1	-6	22	-2
Cn1cnnc1SCc1ccc(C(=O)N=Nc2c(O)n(C)c3ccccc23)cc1	-19	0	139*	-15	2	-14	54	62*
COc1cc(N2N=C(c3ccccc3)CC2c2ccccc2)c(C=O)cc1C=O (configuration not stated)	-12	-1	5	-19	0	-1	x	x
O=C(Nc1cccc(-c2nc3ccccc3[nH]2)c1)c1ccccn1	-17	3	88*	-14	4	-8	86*	9
Cc1cccc(OCCC(=O)Nc2ccc(C)c(S(=O)(=O)N3CCOCC3)c2)c1	-9	9	11	-6	8	-9	x	x
O=C(Nc1ccccc1)Nc1ccc(Cl)c([N+](=O)[O-])c1	10	15	33	5	10	-11	x	x
C=CCNC(=S)N/N=C(\C)c1cccnc1	-2	0	104*	-20	0	-17	13	2
COc1ccc(CCNC(=O)CC2Nc3cc(C)c(C)cc3NC2=O)cc1OC (configuration not stated)	-12	-1	34	-13	0	-9	x	x
O=C1NC(=S)N/C1=C/c1cccc([N+](=O)[O-])c1	-11	0	93*	-5	0	-5	31	40*
Cc1cc(C)nc(NC(=O)c2cc([N+](=O)[O-])cc([N+](=O)[O-])c2)n1	-4	0	111*	-4	0	-4	44	68*
Nc1c(C(=O)O)sc2nc(-c3ccccc3)c3c(c12)CCCC3	-9	-1	5	-17	0	-7	x	x

Source: PubChem (The Scripps Research Institute Molecular Screening Center)
